ChEMBL document CHEMBL5154634, “A Modular Synthetic Route Involving N-Aryl-2-nitrosoaniline Intermediates Leads to a New Series of 3-Substituted Halogenated Phenazine Antibacterial Agents” (J Med Chem, 2021)
Converted amounts (≈) assume the structure as drawn. The source made the active and inactive calls. The rule behind the calls is not given here.

How the values were obtained:
Streptococcus pneumoniae = experiment: Antibacterial activity against Streptococcus pneumoniae ATCC 6303 assessed as bacterial growth inhibition incubated for 16 to 20 hrs by turbidity based analysis; type: functional; details: time 16-20 hrs
Staphylococcus aureus [1] = experiment: Antibacterial activity against methicillin-resistant Staphylococcus aureus clinical isolate 1 assessed as bacterial growth inhibition; type: functional
Staphylococcus aureus [2] = experiment: Antibiofilm activity against methicillin-resistant Staphylococcus aureus BAA-1707 biofilms assessed as biofilm killing at MBEC measured by CBD assay; type: functional
Enterococcus faecalis [3] = experiment: Antibacterial activity against Enterococcus faecalis OG1RF ATCC 47077 assessed as bacterial growth inhibition incubated for 16 hrs by broth microdilution susceptibility test; type: functional
[4] = test system: Staphylococcus epidermidis; experiment: Bactericidal activity against methicillin-resistant Staphylococcus epidermidis ATCC 35984 planktonic cells assessed as planktonic eradication incubated for 24 hrs followed by incubation for overnight in fresh medium by Calgary biofilm device assay; type: functional
How it was run: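 Calgary biofilm device. Biofilms grown 24 h at 37 °C in TSB with 0.5% glucose, then challenged 24 h with twofold compound dilutions. 20 μL of challenge medium transferred into fresh TSB with 0.5% glucose and incubated overnight at 37 °C. MBC is the concentration with no visible turbidity. At least three independent experiments.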

Staphylococcus aureus [5] = experiment: Antibacterial activity against Staphylococcus aureus UAMS-1 infected in BALB/c mouse dorsal wound infection model assessed as reduction in bacterial load in wound administered topically twice a day for 3 days; type: functional; details: time 3 day
How it was run: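 Female BALB/c mice, 4–6 weeks old, anesthetized with ketamine/xylazine i.p. 4.5 mm dermal punch wound inoculated with 1×10⁷ CFU in 10 μL. 50 μL PEG 400/3350 ointment or vehicle given 45 min post-inoculation, then every 12 h for 3 days. Tissue excised with 7 mm punch, homogenized, plated on ChromoAgar; CFU per lesion.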

J774 = experiment: Cytotoxicity against mouse J774 cells assessed as reduction in cell viability […] by Alamar blue assay; type: toxicity, cell-based
Staphylococcus aureus [6] = experiment: Induction of iron starvation in methicillin-resistant Staphylococcus aureus BAA-1707 biofilms assessed as upregulation of MW0695 gene expression at 1/10XMBEC incubated for 4 hrs by RT-qPCR analysis; type: functional
How it was run: (§1)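 MRSA BAA-1707 grown in TSB with 0.5% glucose to OD600 ~0.8–1.0, then biofilms formed 20 h at 37 °C statically in gelatin-coated 24-well plates. Biofilms treated 4 h at 37 °C with compound (1 μM or 1/10 MBEC) or DMSO vehicle. RNA extracted; only RIN ≥7 samples used. One-step SYBR RT-qPCR; ΔCT normalised to ptaA. Three independent experiments.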

Erythrocyte = experiment: Hemolytic activity against human RBC at 200 uM measured after 1 hr; type: toxicity, cell-based
How it was run: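 2% hRBCs exposed to compound at 200 μM final, added from DMSO stock, for 1 h at 37 °C. Supernatant OD read at 405 nm. Hemolysis normalized between DMSO (0%) and Triton X (100%); three independent experiments.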

HepG2 = experiment: Cytotoxicity against human HepG2 cells assessed as reduction in cell viability […] by Alamar blue assay; type: toxicity, cell-based
[7] = test system: Mycobacterium tuberculosis; experiment: Antibacterial activity against Mycobacterium tuberculosis H37Ra ATCC 25177 assessed as bacterial growth inhibition incubated for 7 days by absorbance based analysis; type: functional; details: H37Ra ATCC 25177, 168 h, time 7 day
How it was run: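 H37Ra grown 2 weeks in Middlebrook 7H9, then diluted to OD600 0.01. Compounds added in twofold dilutions, final 0.024–50 μM, with 0.5% DMSO and streptomycin as positive control. Incubated 7 days at 37 °C. MIC is the lowest concentration with no growth, with OD600 recorded. At least three independent experiments.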

[8] = test system: Staphylococcus epidermidis; experiment: Antibiofilm activity against methicillin-resistant Staphylococcus epidermidis ATCC 35984 biofilms assessed as reduction of viable biofilm cells at 3.13 uM measured by CBD assay; type: functional
[9] = Binding affinity to Fe2+ assessed as compound-Fe2+ complex formation by UV-vis spectroscopy
Staphylococcus aureus [10] = experiment: Induction of iron starvation in methicillin-resistant Staphylococcus aureus BAA-1707 biofilms assessed as upregulation of sfaA gene expression at 1/10XMBEC incubated for 4 hrs by RT-qPCR analysis; type: functional; how it was run: as §1
Enterococcus faecalis [11] = experiment: Antibacterial activity against Enterococcus faecalis OG1RF ATCC 47077 infected in C57BL/6J mouse dorsal wound infection model assessed as reduction in bacterial load in wound administered topically once a day for 3 days; type: functional; details: time 3 day
How it was run: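 Female C57BL/6J mice, 7 weeks old. 3 mm dorsal punch wound infected with 20 μL of 6×10¹⁰ CFU/mL and covered with Tegaderm. From 24 h post-infection, PEG 400/PEG 3350 ointment or PEG vehicle applied topically once daily. Day 3 wounds excised, homogenized in PBS and plated on TSA with rifampicin and fusidic acid for CFU.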

Staphylococcus aureus [12] = experiment: Antibiofilm activity against methicillin-resistant Staphylococcus aureus BAA-1707 biofilms assessed as biofilm eradication incubated for 24 hrs followed by incubation for 24 hrs in fresh medium by Calgary biofilm device assay; type: functional
How it was run: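 Calgary biofilm device. Mid-log culture diluted 1000-fold in TSB with 0.5% glucose; biofilms grown on pegs 24 h at 37 °C. Pegs washed and challenged with twofold compound dilutions for 24 h at 37 °C, then moved to fresh medium for 24 h. MBEC is the lowest concentration leaving wells non-turbid. At least three independent experiments.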

Staphylococcus aureus [13] = experiment: Induction of iron starvation in methicillin-resistant Staphylococcus aureus BAA-1707 biofilms assessed as upregulation of MW0695 gene expression at 1 uM incubated for 4 hrs by RT-qPCR analysis; type: functional; how it was run: as §1
Staphylococcus aureus [14] = experiment: Antibacterial activity against methicillin-resistant Staphylococcus aureus BAA-1707 assessed as bacterial growth inhibition incubated for 16 hrs by broth microdilution susceptibility test; type: functional
How it was run: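 CLSI broth microdilution with 11 twofold dilutions (0.05–50 μM). About 10^5 cells per well from a log-phase culture. DMSO vehicle up to 0.5% v/v. At least three independent experiments.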

Staphylococcus aureus [15] = experiment: Induction of iron starvation in methicillin-resistant Staphylococcus aureus BAA-1707 biofilms assessed as upregulation of sbnC gene expression at 1/10XMBEC incubated for 4 hrs by RT-qPCR analysis; type: functional; how it was run: as §1
HEK293 = experiment: Cytotoxicity against human HEK293 cells assessed as reduction in cell viability incubated for 72 hrs by MTT assay; type: toxicity, cell-based
How it was run: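 HEK-293 cells in DMEM with 10% FBS, 10⁴ cells/well, seeded overnight. Exposed to 0–200 μM (twofold steps, n = 6) for 72 h at 37 °C. MTT 5 mg/mL added for 4 h, formazan dissolved in DMSO, OD read at 570 nm. Inhibition % = (1 − test/untreated OD) × 100.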

Staphylococcus aureus [16] = experiment: Antibiofilm activity against methicillin-resistant Staphylococcus aureus BAA-1707 biofilms assessed as reduction of viable biofilm cells at MBEC measured by CBD assay; type: functional
How it was run: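 After the Calgary biofilm device assay, treated and untreated pegs were removed, sonicated 30 min in PBS and plated for CFU per peg. Log10 reduction of viable biofilm cells at the MBEC determined by comparison with untreated pegs. At least three independent experiments.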

Cc1cccc2nc3c(O)c(Br)c(Cl)c(Br)c3nc12
MIC (Streptococcus pneumoniae): 0.5 µM (≈ 0.201 µg/mL) | MIC (Staphylococcus aureus [1]): 0.06 µM (≈ 0.0241 µg/mL) | Activity (Staphylococcus aureus [2]): 99.9% | MIC (Enterococcus faecalis [3]): 0.2 µM (≈ 0.0805 µg/mL) | MBC [4]: 0.78 µM (≈ 0.314 µg/mL) | Activity (Staphylococcus aureus [5]): 0.82 log10CFU | IC50 (J774): > 200 µM | Activity (Staphylococcus aureus [6]): Active | Activity (Erythrocyte): <= 1% | IC50 (HepG2): > 200 µM | MIC [7]: […] | Activity [8]: 5 log10CFU | Activity [9]: Active | Activity (Staphylococcus aureus [10]): Active | Activity (Enterococcus faecalis [11]): 1.73 log10CFU | MBEC (Staphylococcus aureus [12]): 1.56 µM | Activity (Staphylococcus aureus [13]): Active | MIC (Staphylococcus aureus [14]): 0.05 µM (≈ 0.0201 µg/mL) | Activity (Staphylococcus aureus [15]): Active | IC50 (HEK293): 18.3 µM | Activity (Staphylococcus aureus [16]): 2.55 log10CFU
